According to article PMC6543826 (Bioorganic chemistry, 2018):
Several values for one entry are separate records, joined by “and”; a condition that tells them apart may be missing. Equal entries are not always repeated.

Tests used:
[1] = system: CCRF-CEM; test: cells; type: cell-based
[2] = system: HL-60 (TB); test: cells; type: cell-based
[3] = system: EKVX; test: NCI-60 SRB screen, Non-small cell lung cancer; type: cell-based, human
[4] = system: NCI-H226; test: cells; type: cell-based
[5] = system: NCI-H322M; test: cells; type: cell-based
[6] = system: NCI-H522; test: cells; type: cell-based
[7] = system: HT29; test: cells; type: cell-based
[8] = system: SF-539; test: cells; type: cell-based
[9] = system: SNB-19; test: cells; type: cell-based
[10] = system: SNB-75; test: cells; type: cell-based
[11] = system: U251; test: cells; type: cell-based
[12] = system: LOX IMVI; test: cells; type: cell-based
[13] = system: M14; test: cells; type: cell-based
[14] = system: MDA-MB-435; test: cells; type: cell-based
[15] = system: SK-MEL-2; test: cells; type: cell-based
[16] = system: UACC-62; test: cells; type: cell-based
[17] = system: IGROV1; test: cells; type: cell-based
[18] = system: OVCAR-3; test: cells; type: cell-based
[19] = system: OVCAR-5; test: cells; type: cell-based
[20] = system: A498; test: NCI-60 SRB screen, Renal cancer; type: cell-based, human
[21] = system: ACHN; test: cells; type: cell-based
[22] = system: UO-31; test: cells; type: cell-based
[23] = system: PC-3; test: cells; type: cell-based
[24] = system: BT-549; test: cells; type: cell-based
[25] = target: p38MAPKα (Homo sapiens, UniProt Q16539); test: in vitro kinase assay, GST-ATF2; type: biochemical
p38MAPKα, sequence (Q16539 whole entry): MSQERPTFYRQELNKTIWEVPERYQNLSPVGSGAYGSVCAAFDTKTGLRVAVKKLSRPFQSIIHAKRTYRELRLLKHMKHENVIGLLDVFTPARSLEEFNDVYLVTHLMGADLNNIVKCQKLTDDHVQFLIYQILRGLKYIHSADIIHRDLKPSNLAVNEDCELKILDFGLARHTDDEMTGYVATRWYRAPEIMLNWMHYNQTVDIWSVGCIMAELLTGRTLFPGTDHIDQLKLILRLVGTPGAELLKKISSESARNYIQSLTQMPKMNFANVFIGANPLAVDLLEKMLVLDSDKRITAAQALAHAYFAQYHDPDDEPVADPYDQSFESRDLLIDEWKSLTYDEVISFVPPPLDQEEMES

[26] = system: BRAF-mutant A375 melanoma cells; test: A375 cell viability, MTS assay; type: cell-based; settings: Homo sapiens, A-375, 72 h, read-out: A375 Cell Viability IC50
Summary of the method: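 A375 cells were kept in RPMI with 10% heat-inactivated FBS, Glutamax and penicillin/streptomycin at 37 °C in 5% CO2. 2000 cells per well were treated with a range of test compound doses for 72 h. Viability was read by MTS assay. Run in triplicate.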

[27] = system: A375 cells; test: anchorage dependent colony formation assay; type: cell-based, human; settings: A375, 10–14 days
Summary of the method: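 1000 A375 cells per 60 mm plate adhered for 24 h, then were treated with various test compound doses for 10–14 days. Plates were PBS-washed and fixed in 4% paraformaldehyde (15 min, room temperature). They were stained with 0.2% crystal violet in 20% methanol for 10 min, water-washed and imaged under microscope.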

[28] = system: A375 cells; test: IncuCyte real time proliferation assay; type: cell-based, human; settings: imaged every 1 h for 90 h
Summary of the method: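 Real-time growth: 2000 A375 cells per well adhered for 24 h, then were treated with a range of test compound doses. Phase images were taken on IncuCyte ZOOM (10× objective) every 1 h for 90 h in total. Growth confluence was estimated from the images and plotted.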

[29] = system: caspase 3/7 in A375 cells; test: IncuCyte Caspase 3/7 apoptosis assay; type: cell-based, human; settings: doses of 3.7 and 33.3 μM, after 48 and 72 h
Summary of the method: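 2000 A375 cells per well adhered for 24 h, then received test compound doses plus a constant concentration of IncuCyte Caspase-3/7 reagent. Cells were imaged on IncuCyte ZOOM (10× objective) at set time points, and stained cells were counted. Apoptotic cell number was normalized to percentage area confluence at the final time point.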

[30] = system: cleaved PARP in A375 cells; test: PARP cleavage western blot; type: cell-based, human; settings: 12 h exposure
Summary of the method: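 A375 cells (1,000,000 per well) were seeded 24 h, then exposed to several test compound doses for 12 h before lysis in buffer with protease/phosphatase inhibitors. Protein was measured by Bradford. 60 μg lysate was run on 10% SDS-PAGE and blotted to PVDF. Blots were probed for PARP and cleaved PARP, with vinculin as loading control. Done twice.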

O=C1c2ccccc2C(=O)c2c1oc1c2c(=O)[nH]c2ccc(Cl)cc21 [3b, 2-Chloronaphtho[2′,3′:4,5]furo[3,2-c]quinoline-6,7,12(5H)-trione]
Growth percent (G%) ([1]; 10^−5 M, 48 h): 29.04% | GI50 ([1]; Homo sapiens): 0.41 µM | CC50 ([1]; Homo sapiens, read-out: LC50): > 100 µM | TGI ([1]; five-dose): 4.86 µM | Growth percent (G%) ([2]; HL-60(TB), 10^−5 M, 48 h): 94.52% | TGI ([2]; HL-60 (TB), five-dose): 5.25 µM | GI50 ([2]; Homo sapiens, HL-60): 1.7 µM | CC50 ([2]; Homo sapiens, HL-60, read-out: LC50): 34.8 µM | Growth percent (G%) ([3]; 10^−5 M, 48 h): 15.17% | GI50 ([3]; Homo sapiens): 0.25 µM | CC50 ([3]; Homo sapiens, read-out: LC50): 26.3 µM | TGI ([3]; five-dose): 2.45 µM | GI50 ([4]; Homo sapiens, NCI-H226): 0.14 µM | CC50 ([4]; Homo sapiens, NCI-H226, read-out: LC50): 0.87 µM | Growth percent (G%) ([4]; NCI-H226, 10^−5 M, 48 h): −28.80% | TGI ([4]; NCI-H226, five-dose): 0.35 µM | Growth percent (G%) ([5]; 10^−5 M, 48 h): 13.98% | GI50 ([5]; Homo sapiens): 0.32 µM | CC50 ([5]; Homo sapiens, read-out: LC50): 7.24 µM | TGI ([5]; five-dose): 1.45 µM | GI50 ([6]; Homo sapiens, NCI-H522): 0.32 µM | CC50 ([6]; Homo sapiens, NCI-H522, read-out: LC50): 8.13 µM | Growth percent (G%) ([6]; NCI-H522, 10^−5 M, 48 h): −16.76% | TGI ([6]; NCI-H522, five-dose): 1.38 µM | Growth percent (G%) ([7]; HT29, 10^−5 M, 48 h): 66.37% | TGI ([7]; HT29, five-dose): 12.88 µM | GI50 ([7]; Homo sapiens, HT-29): 3.72 µM | CC50 ([7]; Homo sapiens, HT-29, read-out: LC50): 39.8 µM | GI50 ([8]; Homo sapiens, SF-539): 0.23 µM | CC50 ([8]; Homo sapiens, SF-539, read-out: LC50): 2.09 µM | Growth percent (G%) ([8]; SF-539, 10^−5 M, 48 h): −27.99% | TGI ([8]; SF-539, five-dose): 0.56 µM | GI50 ([9]; Homo sapiens, SNB-19): 0.31 µM | CC50 ([9]; Homo sapiens, SNB-19, read-out: LC50): 6.17 µM | Growth percent (G%) ([9]; SNB-19, 10^−5 M, 48 h): 7.11% | TGI ([9]; SNB-19, five-dose): 1.10 µM | GI50 ([10]; Homo sapiens, SNB-75): 0.16 µM | CC50 ([10]; Homo sapiens, SNB-75, read-out: LC50): 1.29 µM | Growth percent (G%) ([10]; SNB-75, 10^−5 M, 48 h): −9.01% | TGI ([10]; SNB-75, five-dose): 0.42 µM | GI50 ([11]; Homo sapiens, U-251): 0.27 µM | CC50 ([11]; Homo sapiens, U-251, read-out: LC50): 2.82 µM | Growth percent (G%) ([11]; U251, 10^−5 M, 48 h): −77.55% | TGI ([11]; U251, five-dose): 0.76 µM | Growth percent (G%) ([12]; 10^−5 M, 48 h): 11.13% | GI50 ([12]; Homo sapiens): 0.32 µM | CC50 ([12]; Homo sapiens, read-out: LC50): 3.98 µM | TGI ([12]; five-dose): 1.32 µM | GI50 ([13]; Homo sapiens, M14): 0.4 µM | CC50 ([13]; Homo sapiens, M14, read-out: LC50): 4.57 µM | Growth percent (G%) ([13]; M14, 10^−5 M, 48 h): 10.44% | TGI ([13]; M14, five-dose): 1.51 µM | GI50 ([14]; Homo sapiens, MDA-MB-435): 0.3 µM | CC50 ([14]; Homo sapiens, MDA-MB-435, read-out: LC50): 4.07 µM | Growth percent (G%) ([14]; MDA-MB-435, 10^−5 M, 48 h): 10.25% | TGI ([14]; MDA-MB-435, five-dose): 1.20 µM | GI50 ([15]; Homo sapiens, SK-MEL-2): 1.74 µM | CC50 ([15]; Homo sapiens, SK-MEL-2, read-out: LC50): 19.9 µM | Growth percent (G%) ([15]; SK-MEL-2, 10^−5 M, 48 h): 31.83% | TGI ([15]; SK-MEL-2, five-dose): 5.13 µM | GI50 ([16]; Homo sapiens, UACC-62): 0.28 µM | CC50 ([16]; Homo sapiens, UACC-62, read-out: LC50): 3.98 µM | Growth percent (G%) ([16]; UACC-62, 10^−5 M, 48 h): 75.08% | TGI ([16]; UACC-62, five-dose): 1.15 µM | GI50 ([17]; Homo sapiens, IGROV-1): 0.22 µM | CC50 ([17]; Homo sapiens, IGROV-1, read-out: LC50): 3.47 µM | Growth percent (G%) ([17]; IGROV1, 10^−5 M, 48 h): −3.63% | TGI ([17]; IGROV1, five-dose): 0.74 µM | GI50 ([18]; Homo sapiens, OVCAR-3): 0.24 µM | CC50 ([18]; Homo sapiens, OVCAR-3, read-out: LC50): 1.82 µM | Growth percent (G%) ([18]; OVCAR-3, 10^−5 M, 48 h): −68.37% | TGI ([18]; OVCAR-3, five-dose): 0.56 µM | GI50 ([19]; Homo sapiens, OVCAR-5): 3.47 µM | CC50 ([19]; Homo sapiens, OVCAR-5, read-out: LC50): 40.7 µM | Growth percent (G%) ([19]; OVCAR-5, 10^−5 M, 48 h): 52.70% | TGI ([19]; OVCAR-5, five-dose): 14.79 µM | Growth percent (G%) ([20]; A498, 10^−5 M, 48 h): 80.44% | TGI ([20]; A498, five-dose): 0.95 µM | GI50 ([20]; Homo sapiens, A498): 0.21 µM | CC50 ([20]; Homo sapiens, A498, read-out: LC50): 3.55 µM | Growth percent (G%) ([21]; 10^−5 M, 48 h): −14.18% | GI50 ([21]; Homo sapiens): 0.2 µM | CC50 ([21]; Homo sapiens, read-out: LC50): 2.63 µM | TGI ([21]; five-dose): 0.58 µM | GI50 ([22]; Homo sapiens, UO-31): 0.19 µM | CC50 ([22]; Homo sapiens, UO-31, read-out: LC50): 2.51 µM | Growth percent (G%) ([22]; UO-31, 10^−5 M, 48 h): −54.91% | TGI ([22]; UO-31, five-dose): 0.60 µM | GI50 ([23]; Homo sapiens, PC-3): 0.18 µM | CC50 ([23]; Homo sapiens, PC-3, read-out: LC50): 1.58 µM | Growth percent (G%) ([23]; PC-3, 10^−5 M, 48 h): −33.26% | TGI ([23]; PC-3, five-dose): 0.46 µM | Growth percent (G%) ([24]; BT-549, 10^−5 M, 48 h): 37.99% | TGI ([24]; BT-549, five-dose): 1.32 µM | GI50 ([24]; Homo sapiens, BT-549): 0.3 µM | CC50 ([24]; Homo sapiens, BT-549, read-out: LC50): 6.76 µM | ability to inhibit p38MAPKα (in words) [25]: little tendency to inhibit | IC50 ([25]; p38MAPKα IC50, 10 μM GST-ATF2): 28 µM and 27.9 µM | IC50 [26]: 3.7 ± 0.6 µM | concentration at which inhibition of colony forming ability starts [27]: 10 µM | A375 real time proliferation (growth confluence), in words [28]: dose-dependent inhibition | caspase 3/7 activity in A375 [29]: activation of caspase 3/7 | level of cleaved PARP in A375 [30]: elevated level
